The record followed here is ChEMBL document CHEMBL1154436, “Synthesis, pharmacological activity and hydrolytic behavior of ethylenediamine and benzathine conjugates of ibuprofen” (Eur J Med Chem, 2008).

Data set [1] has as its system Rattus norvegicus. Kind of data set: Antiinflammatory activity in Wistar rat assessed as inhibition of carrageenan-induced paw edema at 21.15 mg/kg, po administered 30 mins before carrageenan challenge measured 24 hrs after post drug dose. The class given is functional. A digest of the protocol:
(§1)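 Wistar rats (150–200 g), four groups of six. Drug given orally, 0.75–1.0 ml of a suspension in 0.5% w/v sodium CMC (stocks 4, 4.23, 5.99 mg/ml), dose molecularly equivalent to ibuprofen 20 mg/kg. Control group received no drug. Carrageenan 1%, 0.1 ml, injected subplantar into the left hind paw 30 min after dosing. Paw volume measured before and after treatment. Inhibition % = [(Vt−V0)control − (Vt−V0)treated]/(Vt−V0)control × 100. One-way ANOVA versus control.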
(In general: Carrageenan injected into the paw causes an acute inflammation.)

The nature of data set [2]: Chemical stability assessed as hydrolysis in hydrochloric acid buffer at pH 1.2. The class given is physicochemical. In outline: (§2)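 Hydrolysis in HCl (pH 1.2) or phosphate (pH 7.4) buffer, 0.05 M total buffer, ionic strength held at 0.5 M with KCl, 37 °C. Released parent drug measured by UV in a chloroform extract. At pH 7.4, sampled at 0.5–10 h. pH 1.2 assay run 2 h. First-order k = 2.303/t·log(a/(a−x)), t in minutes; half-life derived. Mean of three sets.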

Data set [3] concerns Rattus norvegicus. The data set can be described thus: Gastrointestinal toxicity in Wistar rat assessed ulcer index at 100 mg/kg, po after 17 hrs. Conditions: in vivo. Set-up: dose 100 mg/kg, route oral. The class given is organism-based. A digest of the protocol: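 Adult Wistar rats (150–200 g), four groups of six, fasted 8 h before dosing. Vehicle control, ibuprofen 100 mg/kg, or conjugate at a dose molecularly equivalent to ibuprofen 100 mg/kg. Killed 17 h after dosing, with food and water ad libitum. Gastric mucosa examined with a 4× binocular magnifier. Lesions classed as large (>2 mm), small (1–2 mm) or punctiform (<1 mm) and scored. Index = treated mean score minus control mean score.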

The nature of data set [4]: Chemical stability assessed as hydrolysis in phosphate buffer at pH 7.4. The class given is physicochemical. In outline:
as §2

Data set [5] deals with Mus musculus. Kind of data set: Analgesic activity in Swiss albino mouse assessed as protection against acetic acid-induced writhing at 21.15 mg/kg, po administered 3 hrs mins before acetic acid challenge relative to control. The class given is functional. In outline:
(§3)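 Mice, four groups of six: vehicle control 5 ml/kg, or test drug as a homogeneous suspension in 0.5% w/v aqueous sodium CMC (stocks 1, 1.05, 1.49 mg/ml), 0.5–0.6 ml orally, doses molecularly equivalent to ibuprofen 20 mg/kg. Acetic acid given i.p. at 1 ml/100 g body weight. Writhings counted over 10 min. Protection % = 100 − (test/control writhings × 100). Mean ± S.E.M.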
(In general: An intraperitoneal irritant provokes the stretching counted in writhing tests.)

The subject of data set [6] is Rattus norvegicus. Kind of data set: Antiinflammatory activity in Wistar rat assessed as inhibition of carrageenan-induced paw edema at 21.15 mg/kg, po administered 30 mins before carrageenan challenge measured 3 hrs after post drug dose. The class given is functional. In outline: as §1
In data set [7] the test system is Rattus norvegicus. The data set can be described thus: Antiinflammatory activity in Wistar rat assessed as inhibition of carrageenan-induced paw edema at 20 mg/kg, po administered 30 mins before carrageenan challenge measured 24 hrs after post drug dose. The class given is functional. A digest of the protocol: as §1
Data set [8] has as its system Mus musculus. Kind of data set: Analgesic activity in Swiss albino mouse assessed as protection against acetic acid-induced writhing at 20 mg/kg, po administered 3 hrs mins before acetic acid challenge relative to control. The class given is functional. In outline:
as §3

The subject of data set [9] is Rattus norvegicus. The data set can be described thus: Antiinflammatory activity in Wistar rat assessed as inhibition of carrageenan-induced paw edema at 20 mg/kg, po administered 30 mins before carrageenan challenge measured 3 hrs after post drug dose. The class given is functional. In outline: as §1
Data set [10] relates to Rattus norvegicus. The data set can be described thus: Antiinflammatory activity in Wistar rat assessed as inhibition of carrageenan-induced paw edema at 29.98 mg/kg, po administered 30 mins before carrageenan challenge measured 3 hrs after post drug dose. The class given is functional. In outline: as §1
For data set [11], the system named is Mus musculus. The data set can be described thus: Analgesic activity in Swiss albino mouse assessed as protection against acetic acid-induced writhing at 29.98 mg/kg, po administered 3 hrs mins before acetic acid challenge relative to control. The class given is functional. A digest of the protocol:
as §3

Data set [12] relates to Rattus norvegicus. Kind of data set: Antiinflammatory activity in Wistar rat assessed as inhibition of carrageenan-induced paw edema at 29.98 mg/kg, po administered 30 mins before carrageenan challenge measured 24 hrs after post drug dose. The class given is functional. In outline:
as §1

The term inhibition in vivo denotes how much of the control response was suppressed. The half-life is how long it takes for the measured level to halve. Take `CC(C)Cc1ccc(C(C)C(=O)NCCNC(=O)C(C)c2ccc(CC(C)C)cc2)cc1` (mixture of isomers): the inhibition in vivo at 21.15 mg/kg was found to be 38% in [1] and 48% in data set [6]. Besides, the Stability result in [2] was “Stable”. In data set [3], this compound showed a UI of 4.63. For the same compound, the half-life in data set [4] amounted to 69.5 min. Also, the Activity in [5] came out at 29.63%.
For the compound `CC(C)Cc1ccc(C(C)C(=O)O)cc1` (stereo not given) [IBUPROFEN], the inhibition in vivo at 20 mg/kg in data set [7] turned out to be 35.6%; in [9], 52.1%. Also, in data set [8], the Activity is recorded as 23.42%. Further, in data set [3], the UI was determined as 13.51.
In the case of `CC(C)Cc1ccc(C(C)C(=O)N(CCN(Cc2ccccc2)C(=O)C(C)c2ccc(CC(C)C)cc2)Cc2ccccc2)cc1` (mixture of isomers), the figures for the inhibition in vivo at 29.98 mg/kg in data set [10] and in [12] were 53.5% and 32.4%, respectively. Also, the Activity in data set [11] turned out to be 35.84%. In addition, the Stability entry in [2] was “Stable”. Also, in data set [4], the half-life came out at 82.5 min.
